Assay results published in ChEMBL document CHEMBL4622915, “Design and synthesis of C-12 dithiocarbamate andrographolide analogues as an anticancer agent” (Bioorg Med Chem Lett, 2020).

How the values were obtained:
Assay type in all cases: functional, cell-based
A549 = assay: Anticancer activity against human A549 cells assessed as reduction in cell viability measured after 72 hrs by SRB assay; settings: A549, 72 h
Summary of the method: (§1)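 Adherent cells seeded at 10^4 cells/well and exposed 72 h to compound at 0.1–50 μM, dissolved in DMSO (less than 0.05%). Ellipticine served as positive control. Afterwards cells washed, fixed with TCA, stained with 0.4% SRB in 1% acetic acid. Bound dye extracted and OD read at 515 nm; IC50 derived.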

[1] = Anticancer activity against human KKU-M213 cells assessed as reduction in cell viability measured after 72 hrs by SRB assay; settings: KKU-M213, 72 h; summary of the method: as §1
MCF7 = assay: Anticancer activity against human MCF7 cells assessed as reduction in cell viability measured after 72 hrs by SRB assay; settings: MCF7, 72 h; summary of the method: as §1
P388 = assay: Anticancer activity against mouse P388 cells assessed as reduction in cell viability measured after 48 hrs by SRB assay; settings: P388, 48 h
Summary of the method: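 Suspension cells seeded at 10^4 cells/well and exposed 48 h to compound at 0.1–50 μM, dissolved in DMSO (less than 0.05%). Ellipticine served as positive control. Then washed, TCA-fixed, stained with 0.4% SRB in 1% acetic acid. Protein-bound dye extracted and absorbance read at 515 nm; IC50 taken.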

[2] = Anticancer activity against human KKU055 cells assessed as reduction in cell viability measured after 72 hrs by SRB assay; summary of the method: as §1
KB = assay: Anticancer activity against human KB cells assessed as reduction in cell viability measured after 72 hrs by SRB assay; summary of the method: as §1
HT-29 = assay: Anticancer activity against human HT-29 cells assessed as reduction in cell viability measured after 72 hrs by SRB assay; settings: HT-29, 72 h; summary of the method: as §1
[3] = Anticancer activity against rat ASK cells assessed as reduction in cell viability measured after 72 hrs by SRB assay; summary of the method: as §1
HuCC-A1 = assay: Anticancer activity against human HuCCa1 cells assessed as reduction in cell viability measured after 72 hrs by SRB assay; settings: HuCC-A1, 72 h; summary of the method: as §1

Row | IC50 (A549) | IC50 (MCF7) | IC50 (P388) | IC50 (KB) | IC50 (HT-29) | Compound | IC50 [1] | IC50 [2] | IC50 [3] | IC50 (HuCC-A1)
1 | > 50 µM | 7.95 µM | 6.64 µM | 28.1 µM | 21.6 µM | C=C1CC[C@@H]2[C@](C)(COC(C)=O)[C@H](OC(C)=O)CC[C@@]2(C)[C@@H]1C/C=C1/C(=O)OC[C@H]1OC(C)=O | 14.8 µM | 5.02 µM | 22.5 µM | 20.1 µM
2 | 25.1 µM | 3.95 µM | 4.38 µM | 25 µM | 7.08 µM | C=C1CC[C@@H]2[C@](C)(COC(C)=O)[C@H](OC(C)=O)CC[C@@]2(C)[C@@H]1C[C@H](SC(=S)N1CCc2ccccc2C1)C1=CCOC1=O | 5.59 µM | 5.55 µM | 20.1 µM | 7.19 µM
3 | 29.1 µM | 5.46 µM | 4.85 µM | 33.6 µM | 15.3 µM | C=C1CC[C@@H]2[C@](C)(COC(C)=O)[C@H](OC(C)=O)CC[C@@]2(C)[C@@H]1C[C@H](SC(=S)N1CCC(Cc2ccccc2)CC1)C1=CCOC1=O | 6.76 µM | 6.42 µM | 28.5 µM | 19.7 µM
4 | > 50 µM | 24.2 µM | 14.3 µM | 42.5 µM | > 50 µM | C=C1CC[C@@H]2[C@](C)(COC(C)=O)[C@H](OC(C)=O)CC[C@@]2(C)[C@@H]1C[C@H](SC(=S)N1CCN(C(c2ccc(F)cc2)c2ccc(F)cc2)CC1)C1=CCOC1=O | 29.2 µM | 28.3 µM | > 50 µM | > 50 µM
5 | 22.1 µM | 2.56 µM | 5.75 µM | 6 µM | 4.93 µM | C=C1CC[C@@H]2[C@](C)(COC(C)=O)[C@H](OC(C)=O)CC[C@@]2(C)[C@@H]1C[C@H](SC(=S)N1CCN(c2ccc(O)cc2)CC1)C1=CCOC1=O | 4.91 µM | 5.29 µM | 4.74 µM | 4.88 µM
6 | 29.5 µM | 5.68 µM | 4.58 µM | 21.4 µM | 7.91 µM | C=C1CC[C@@H]2[C@](C)(COC(C)=O)[C@H](OC(C)=O)CC[C@@]2(C)[C@@H]1C[C@H](SC(=S)N1CCN(Cc2ccc3c(c2)OCO3)CC1)C1=CCOC1=O | 7.51 µM | 9.75 µM | 14.9 µM | 11.6 µM
7 | 28.5 µM | 4.72 µM | 5.76 µM | 17.8 µM | 6.58 µM | C=C1CC[C@@H]2[C@](C)(COC(C)=O)[C@H](OC(C)=O)CC[C@@]2(C)[C@@H]1C[C@H](SC(=S)N1CCN(c2ccccc2OC)CC1)C1=CCOC1=O | 5.59 µM | 7.62 µM | 14.3 µM | 8.08 µM
8 | 28.9 µM | 6.53 µM | 4.3 µM | 23.5 µM | 8.08 µM | C=C1CC[C@@H]2[C@](C)(COC(C)=O)[C@H](OC(C)=O)CC[C@@]2(C)[C@@H]1C[C@H](SC(=S)N1CCN(c2ccccc2)CC1)C1=CCOC1=O | 6.47 µM | 9.27 µM | 15.6 µM | 9.59 µM
9 | > 50 µM | 21.7 µM | 22.6 µM | > 50 µM | > 50 µM | C=C1CC[C@@H]2[C@](C)(COC(C)=O)[C@H](OC(C)=O)CC[C@@]2(C)[C@@H]1C[C@H](SC(=S)N1CCN(C(c2ccccc2)c2ccc(Cl)cc2)CC1)C1=CCOC1=O (stereo partly specified) | > 50 µM | 27.7 µM | > 50 µM | > 50 µM
10 | 27.8 µM | 6.06 µM | 5.5 µM | 19.4 µM | 8.29 µM | C=C1CC[C@@H]2[C@](C)(COC(C)=O)[C@H](OC(C)=O)CC[C@@]2(C)[C@@H]1C[C@H](SC(=S)N1CCN(c2ccc(C)cc2)CC1)C1=CCOC1=O | 6.49 µM | 14.8 µM | 28 µM | 17.5 µM
11 | 14.8 µM | 2.93 µM | 5.74 µM | 5.96 µM | 4.14 µM | C=C1CC[C@@H]2[C@](C)(COC(C)=O)[C@H](OC(C)=O)CC[C@@]2(C)[C@@H]1C[C@H](SC(=S)N1CCOCC1)C1=CCOC1=O | 5.16 µM | 5.24 µM | 9.25 µM | 4.79 µM
12 | 22.5 µM | 3.75 µM | 4.06 µM | 24.8 µM | 6.73 µM | C=C1CC[C@@H]2[C@](C)(COC(C)=O)[C@H](OC(C)=O)CC[C@@]2(C)[C@@H]1C[C@H](SC(=S)N(Cc1ccccc1)C(C)C)C1=CCOC1=O | 5.52 µM | 5.29 µM | 20.3 µM | 8.64 µM
13 | 6.94 µM | 0.59 µM | 2.17 µM | 25.3 µM | 6.22 µM | C=C1CC[C@@H]2[C@](C)(COC(C)=O)[C@H](OC(C)=O)CC[C@@]2(C)[C@@H]1C[C@H](SC(=S)N(C)Cc1ccccc1)C1=CCOC1=O | 4.83 µM | 1.36 µM | 6.92 µM | 8.63 µM
14 | > 50 µM | 42.3 µM | 36.5 µM | > 50 µM | > 50 µM | C=C1CC[C@@H]2[C@](C)(COC(C)=O)[C@H](OC(C)=O)CC[C@@]2(C)[C@@H]1C[C@H](SC(=S)N1CCN(C(c2ccccc2)c2ccccc2)CC1)C1=CCOC1=O | > 50 µM | > 50 µM | > 50 µM | > 50 µM
15 | 32.8 µM | 5.56 µM | 4.8 µM | > 50 µM | 13.7 µM | C=C1CC[C@@H]2[C@](C)(COC(C)=O)[C@H](OC(C)=O)CC[C@@]2(C)[C@@H]1C[C@H](SC(=S)N1CCN(Cc2ccc(Cl)cc2)CC1)C1=CCOC1=O | 6.76 µM | 6.22 µM | 26.2 µM | 21.6 µM
16 | 22.9 µM | 4.76 µM | 4.94 µM | 8.66 µM | 6.54 µM | C=C1CC[C@@H]2[C@](C)(COC(C)=O)[C@H](OC(C)=O)CC[C@@]2(C)[C@@H]1C[C@H](SC(=S)N(Cc1ccccc1)Cc1ccccc1)C1=CCOC1=O | 5.67 µM | 6.02 µM | 7.22 µM | 7.64 µM
17 | 23.4 µM | 3.92 µM | 3.4 µM | 22.7 µM | 9.18 µM | C=C1CC[C@@H]2[C@](C)(COC(C)=O)[C@H](OC(C)=O)CC[C@@]2(C)[C@@H]1C[C@H](SC(=S)N1CCN(C(=O)C2COc3ccccc3O2)CC1)C1=CCOC1=O (stereo partly specified) | 6.16 µM | 5.59 µM | 25.5 µM | 17.3 µM
18 | 27.9 µM | 6.05 µM | 5.74 µM | 18.9 µM | 7.06 µM | C=C1CC[C@@H]2[C@](C)(COC(C)=O)[C@H](OC(C)=O)CC[C@@]2(C)[C@@H]1C[C@H](SC(=S)N1CCN(c2ccccc2F)CC1)C1=CCOC1=O | 5.22 µM | 9.39 µM | 9.53 µM | 8.63 µM
19 | 29.8 µM | 5.6 µM | 5.33 µM | 18.1 µM | 9.63 µM | C=C1CC[C@@H]2[C@](C)(COC(C)=O)[C@H](OC(C)=O)CC[C@@]2(C)[C@@H]1C[C@H](SC(=S)N1CCc2ccccc2C1c1ccccc1)C1=CCOC1=O (stereo partly specified) | 6.81 µM | 6.44 µM | 23.4 µM | 9.39 µM
20 | 11.6 µM | 0.68 µM | 3.59 µM | 25.7 µM | 6.14 µM | C=C1CC[C@@H]2[C@](C)(COC(C)=O)[C@H](OC(C)=O)CC[C@@]2(C)[C@@H]1C[C@H](SC(=S)N(C)Cc1ccc(F)cc1)C1=CCOC1=O | 5.15 µM | 3.04 µM | 16.9 µM | 7.78 µM
21 | 18 µM | 0.84 µM | 4.31 µM | 6.92 µM | 4.53 µM | C=C1CC[C@@H]2[C@](C)(COC(C)=O)[C@H](OC(C)=O)CC[C@@]2(C)[C@@H]1C[C@H](SC(=S)N1CCN(c2ncccn2)CC1)C1=CCOC1=O | 5.3 µM | 5.3 µM | 7.2 µM | 5.73 µM
22 | 9.42 µM | 2.48 µM | 5.85 µM | 17.1 µM | 4.29 µM | C=C1CC[C@@H]2[C@](C)(COC(C)=O)[C@H](OC(C)=O)CC[C@@]2(C)[C@@H]1C[C@H](SC(=S)N(CC)Cc1ccncc1)C1=CCOC1=O | 5.66 µM | 4.05 µM | 18 µM | 7.07 µM
23 | 32 µM | 8.48 µM | 6.52 µM | 31.7 µM | 8.91 µM | C=C1CC[C@@H]2[C@](C)(CO)[C@H](O)CC[C@@]2(C)[C@@H]1C/C=C1/C(=O)OC[C@H]1O [ANDROGRAPHOLIDE] | 9.36 µM | 17.7 µM | 34.8 µM | 23.6 µM

Row | Compound | IC50 (A549) | IC50 (MCF7) | IC50 (P388) | IC50 (KB) | IC50 (HT-29) | IC50 [1] | IC50 [2] | IC50 [3] | IC50 (HuCC-A1)
24 | Cc1c2ccncc2c(C)c2c1[nH]c1ccccc12 [ELLIPTECINE] | 2.25 µM | 1.79 µM | 1.79 µM | 1.92 µM | 2.16 µM | 1.81 µM | 2.43 µM | 2.19 µM | 2.43 µM
